Measurements gathered from unrelated publications.
Target: Serine/threonine-protein kinase SIK2 (SIK2, Homo sapiens, UniProt Q9H0K1)

O=C1Nc2ccc(Cl)cc2C1=Cc1cc(Cl)c(O)c(Cl)c1 — remaining signal (cell-free assay; 0.5 µM): 95%
O=C(Nc1cccnn1)N1CCC(=Cc2cccc(Oc3ccc(C(F)(F)F)cn3)c2)CC1 — remaining binding (cell-free assay; competition with immobilised ligand; 1 µM): 100%
Cc1ccc(C(=O)Nc2ccc(CN3CCN(C)CC3)c(C(F)(F)F)c2)cc1C#Cc1cnc2cccnn12 — remaining activity (enzyme activity; inhibitor; 23.5 nM): 67%
COc1cc(-c2cc(-c3ccc(N4CCNCC4)cc3)cnc2N)cc(OC)c1OC — inhibition (enzyme activity; inhibitor; 1 µM): 82%
CC(C)(O)[C@H]1CC[C@H](Nc2ccc3ncc(-c4cccc(C(F)(F)F)c4)n3n2)CC1 — remaining activity (enzyme activity; inhibitor; 1 µM): 47.7%
COc1cc(Nc2cnc(C#N)c(O[C@H](C)CN(C)C)n2)ncc1-c1cnn(C)c1 — remaining activity (enzyme activity; inhibitor; radiometric; 1 µM): 80%
COc1cc2ncnc(Nc3ccc(Oc4ccccc4)c(C)c3C)c2cc1OC — inhibition (enzyme activity; inhibitor; 1 µM): 0%
Nc1ncnc2occ(-c3ccc(NC(=O)Nc4cc(C(F)(F)F)ccc4F)cc3)c12 — remaining signal (cell-free assay; inhibitor; 20 µM): 57%
CC(C)(C)c1nc(-c2cccc(NS(=O)(=O)c3c(F)cccc3F)c2F)c(-c2ccnc(N)n2)s1 — remaining activity (enzyme activity; inhibitor; radiometric; 1 µM): 98%
CC(=O)C1=C(C)N(c2cccc(C(F)(F)F)c2)C(=O)N[C@@H]1c1ccc(C#N)nc1 — remaining binding (cell-free assay; competition with immobilised ligand; 1 µM): 87.8%
COc1cc(Nc2c(C#N)cnc3cc(OCCCN4CCN(C)CC4)c(OC)cc23)c(Cl)cc1Cl — remaining signal (cell-free assay; 0.5 µM): 1.93%
FC(F)(F)Oc1cccc(-c2cnc3ccc(-c4ccncc4)nn23)c1 — activity vs control (enzyme activity; inhibitor; radiometric; 1 µM): 68%
O=C1CCc2cc(Nc3cc(OC4CCOCC4)c([N+](=O)[O-])cc3Cl)ccc2N1 — remaining binding (cell-free assay; competition with immobilised ligand; 1 µM): 100%
Cc1sc(C(=O)NC2COC2)cc1-n1cc(NC(=O)Nc2c(F)cccc2Cl)cn1 — remaining activity (enzyme activity; inhibitor; 10 µM): 89.8%
O=C(NCCCC1CCCCC1)c1ccc(CNC(=O)c2cnn(-c3ccccc3)c2C(F)(F)F)cc1 — remaining binding (cell-free assay; competition with immobilised ligand; 0.1 µM): 100%
N#CCCc1ccc2c(c1)-c1[nH]c3ccc([N+](=O)[O-])cc3c1CC(=O)N2 — remaining signal (cell-free assay; 0.5 µM): 44.2%
Cc1nccc(COC(=O)N2C[C@@H]3[C@@H](CNC(=O)c4ccc5[nH]nnc5c4)[C@@H]3C2)n1 — remaining binding (cell-free assay; competition with immobilised ligand; 1 µM): 92%
O=C(Nc1cnn(-c2csc(C(=O)NC3COC3)c2)c1)Nc1ccccc1Cl — remaining activity (enzyme activity; inhibitor; 5 µM): 97%
